Drawing on ChEMBL document CHEMBL1158067, “Phenolic glycosides with antioxidant activity from the stem bark of Populus davidiana” (J Nat Prod, 2006), this text covers Activity for 12 compounds.

This data set is described as follows: ABTS radical scavenging activity assessed as Trolox equivalent antioxidant capacity index. In kind it is physicochemical. The procedure, abridged:
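ABTS radical cation generated from 7 mM ABTS in water plus potassium persulfate (final 2.45 mM), held in the dark at room temperature for 16 h, then diluted with water to A734 0.700 ± 0.020. Diluted radical mixed with compound or Trolox standard in MeOH (final 0–20 µM), kept at ambient temperature. A734 read exactly 6 min after mixing, solvent blanks included. Compounds were dosed to give 10–80% inhibition. Percent absorbance decrease was plotted against concentration and referenced to Trolox.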

Turning to `O=C(/C=C/c1ccc(O)cc1)O[C@@H]1O[C@H](CO)[C@@H](O)[C@H](O)[C@H]1O`, the Activity is on record as 0.78.

Regarding `Cc1cc(C(C)(C)C)c(O)c(C(C)(C)C)c1` [BUTYLATED HYDROXYTOLUENE], the Activity was determined as 0.8.

Regarding `O=C(O)/C=C/c1ccc(O)c(O)c1` [CAFFEIC ACID], the Activity is 1.98.

On to `O=C(/C=C/c1ccc(O)cc1)O[C@H]1[C@H](OC2CCCCC2O)O[C@H](CO)[C@@H](O)[C@@H]1O` (some centres not stated) [GRANDIDENTATIN], for which the Activity is on record as 1.27.

For `O=C(/C=C/c1ccc(O)cc1)OCc1cc(O)ccc1O[C@@H]1O[C@H](CO)[C@@H](O)[C@H](O)[C@H]1O` [POPULOSIDE A], the Activity was found to be 2.07.

Take `O=C(/C=C/c1ccc(O)cc1)OCc1ccccc1O[C@@H]1O[C@H](CO)[C@@H](O)[C@H](O)[C@H]1O` [POPULOSIDE B]: the Activity was found to be 1.13.

`COc1cc(/C=C/C(=O)OCc2ccccc2O[C@@H]2O[C@H](CO)[C@@H](O)[C@H](O)[C@H]2O)ccc1O` [POPULOSIDE C]: the Activity is 1.55.

As for `O=C(/C=C/c1ccc(O)c(O)c1)OCc1ccccc1O[C@@H]1O[C@H](CO)[C@@H](O)[C@H](O)[C@H]1O` [POPULOSIDE], the Activity was 1.67.

As to `OCc1ccccc1O[C@@H]1O[C@H](CO)[C@@H](O)[C@H](O)[C@H]1O` [SALICIN], the Activity was found to be 0.21.

`O=C(OCc1cc(O)ccc1O[C@@H]1O[C@H](CO)[C@@H](O)[C@H](O)[C@H]1O)c1ccccc1` [SALIREPOSIDE]: the Activity came out at 1.01.

Regarding `O=C(O[C@H]1[C@H](Oc2ccccc2COC(=O)C2(O)C=CCCC2=O)O[C@H](CO)[C@@H](O)[C@@H]1O)c1ccccc1` (some centres not stated) [TREMULACIN], the Activity is on record as 0.12.

As for `O=C(O[C@H]1[C@H](Oc2ccccc2CO)O[C@H](CO)[C@@H](O)[C@@H]1O)c1ccccc1` [TREMULDIN], the Activity came to 0.24.
